# Sampled rows, rich in hits. Any-hit rate of the full collection: about 2.6%.
# Platelet DG rel – platelet dense granule release activity | human platelet-rich plasma, SFLLRN dense granule ATP release, luminescence | inhibition, %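 (compounds screened at 7.5 µM in platelet-rich plasma)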 | 300,000 tested, 0.22% active;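 active = mean replicate score, as percent of positive control, at or above 50; inconclusive = mean below 50 but at least one replicate at or above 50; inactive = mean and every replicate below 50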
# SENP8 block-1 – inhibitors of human SENP8 protease. purified SENP8, Z-RLRGG-aminoluciferin cleavage, luminescence. inhibition, % at 10 µM. AID 2540. 330,000 tested, 1.2% active; in the data active = inhibition above about 50%
# SENP6 block – SENP6 protease inhibition | Q9GZR1 | Recombinant SENP6 catalytic domain, aminoluciferin luminescence | inhibition, % at 10 µM | 330,000 tested, 1.8% active | AID 2599;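 active = inhibition above about 50% at the single tested dose, limit read from the data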;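 also: plate controls were DMSO wells with enzyme for no effect and DMSO wells lacking enzyme for full effect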
# Target sequence (Q9GZR1 628-1112 limits assumed): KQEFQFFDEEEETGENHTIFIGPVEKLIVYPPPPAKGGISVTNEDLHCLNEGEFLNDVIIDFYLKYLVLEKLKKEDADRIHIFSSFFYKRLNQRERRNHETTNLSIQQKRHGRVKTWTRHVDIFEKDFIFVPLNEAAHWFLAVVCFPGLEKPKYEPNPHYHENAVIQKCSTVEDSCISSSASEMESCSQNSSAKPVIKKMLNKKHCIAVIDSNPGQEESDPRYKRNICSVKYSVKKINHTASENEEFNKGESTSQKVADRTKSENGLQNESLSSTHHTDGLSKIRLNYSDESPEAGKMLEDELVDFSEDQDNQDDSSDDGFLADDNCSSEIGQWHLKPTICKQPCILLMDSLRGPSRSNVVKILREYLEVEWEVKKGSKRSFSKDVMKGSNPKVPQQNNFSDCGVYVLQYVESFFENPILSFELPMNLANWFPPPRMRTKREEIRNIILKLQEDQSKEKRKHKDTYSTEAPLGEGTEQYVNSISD
# SENP7 block – SENP7 protease inhibition; Q9BQF6; recombinant SENP7, Z-RLRGG-aminoluciferin luminescence, 40 min; inhibition, % at 5 µM; 330,000 tested, 1.5% active;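 active = inhibition above about 50% at the single test dose, limit read from the data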;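 also: plate controls were DMSO with enzyme for no effect and no enzyme buffer wells for full effect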
# SENP8 block-2 – inhibitors of human SENP8 protease; Q96LD8; 360,000 tested, 0.64% active; inhibition, % at 20 µM; recombinant SENP8, Nedd8 substrate fluorescence; in the data active = inhibition mostly above about 40%, no sharp cut-off; inactive = mostly below about 27%
# SENP1 inh – blocks the human SENP1 SUMO protease catalytic domain | Q9P0U3 | recombinant SENP1 catalytic domain, CyPet-SUMO1-YPet FRET cleavage | inhibition, % at 10 µM | 360,000 tested, 0.21% active | AID 624204;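 active = inhibition at least 30% at 10 µM, raw YFP signal under a set limit, fluorescence ratio 0.5 to 1.5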;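 also: 0% = enzyme with DMSO and 100% = no enzyme wells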
#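 Material – human SENP1 catalytic domain · Input – SENP1 enzyme, 20 pM final · Compound dosing – single concentration of 10 µM compound, 0.5% DMSO final · Timing – enzyme reaction for 50 min at room temperature, dark · Measured by – FRET fluorescence in CFP and YFP emission channels · Control set – no-enzyme wells low, DMSO-plus-enzyme wells high control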
# SENP1 inh conf – confirmation of human SENP1 SUMO protease inhibitors; AID 651678; shares compounds with SENP1 inh; inhibition, % at 10 µM; recombinant SENP1, CyPet-SUMO1-YPet FRET cleavage; 520 tested, 34% active; in the data active = inhibition mostly above about 35%, no sharp cut-off; inactive = mostly below about 32%;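 also: 0% = enzyme with DMSO and 100% = no enzyme control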
# SENP1 kin conf – SENP1 (human) inhibition, kinetic confirmation | shares compounds with SENP1 inh | inhibition, % at 10 µM | 520 tested, 26% active | recombinant SENP1, CyPet-SUMO1-YPet FRET kinetic cleavage; in the data active = inhibition mostly above about 32%, no sharp cut-off; inactive = mostly below about 29%;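 also: 0% = DMSO with enzyme and 100% = no enzyme substrate only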
# * marks the source's active call; other numbers are inactive results; ? = inconclusive; nt = no result shown.
SMILES,Platelet DG rel,SENP8 block-1,SENP6 block,SENP7 block,SENP8 block-2,SENP1 inh,SENP1 inh conf,SENP1 kin conf
CC(=O)Nc1cc(-c2ccc(N3CCN(C)CC3)cc2)cn2c(-c3ccccc3)cnc12,nt,nt,nt,nt,-350,48*,39*,28
O=c1c2ccccc2nc(/C=C/c2cc(Br)ccc2O)n1CCO,4,0,-29,5,-25,76*,84*,45*
O=C(NN1C(=O)C2C(c3ccccc3)C=CC(c3ccccc3)C2C1=O)c1ccccc1 (stereo not given),0,-9,-11,-9,11,41*,6,6
CON(C)C(=O)/C=C/c1ccc([B-](F)(F)F)cc1,nt,nt,nt,nt,0,0,nt,nt
Nc1ccccc1C=C1Cc2ccccc2C1=O,nt,nt,nt,nt,11,56*,10,-5
COC(=O)C1=CC(C(=O)c2cccs2)=NN(c2ccc(OC)cc2)C1C(=O)OC (stereo not given),-1,3,7,3,36,61*,60*,39*
O=C(OCc1ccc(O)cc1)c1c(-c2ccsc2)oc2ccc(N3CCOCC3)cc12,-5,1,-10,-2,-146,36*,19,21
Cc1cccc(NC(=O)c2ccc(NCCc3ccccc3)c([N+](=O)[O-])c2)c1,1,16,-7,-2,17,86*,15,8
COc1ccc(CCNC(=O)CCNC(=O)c2ccccc2Cl)cc1,16,1,-43,-4,6,-1,nt,nt
O=C(C[n+]1cc(Br)cc2ccccc21)c1ccc(Br)cc1,-1,-5,-13,-8,5,52*,14,8
COc1ccc(Nc2c([N+](=O)[O-])ccc3c2=NC2(CCCCC2)N=3)cc1,6,1,12,-1,19,3,nt,nt
CN(C)CCCNC(=O)C[C@H]1C[C@H](C(=O)N2CCCCC2)[C@@]2(C)c3[nH]c4cc(CCC(=O)N(C)C)ccc4c3CCN2C1=O,nt,nt,nt,-12,2,0,nt,nt
CCOc1ccc(C(C)=O)cc1COC(=O)CNC(=O)C12CC3CC(CC(C3)C1)C2,nt,5,-6,-14,14,3,nt,nt
COc1ccc2nc(SCC(=O)Nc3cc(C)on3)c(C#N)cc2c1,3,9,-14,6,-64,48*,-37,13
COn1c(-c2ccc(Cl)cc2)nc2ncccc21,-2,1,-2,5,-285,-28,nt,nt
COC(=O)CSc1nc2cc(C)ccc2cc1C#N,2,7,5,-4,-14,62*,15,22
CCc1c(C)sc(NC(=O)c2cccs2)c1C#N,-1,-7,-2,-4,-94,-5,nt,nt
COc1ccc(Nc2ccc(Nc3ccc(OC)cc3)nn2)cc1,1,-1,-9,12,15,0,nt,nt
COC(=O)C1CC(O)CN1C(=O)Nc1ccccc1 (stereo not given),-6,-1,-9,-2,5,30*,11,5
CCCCN1C(=O)/C(=C2\SC(N3CCCCC3)=NC2=O)c2ccccc21,6,-7,26,11,13,1,nt,nt
COc1ccccc1C(=O)Nc1nnc(-c2ccco2)s1,-7,-6,-24,-9,-329,2,nt,nt
Cc1cc(NC(=O)CSc2nc3ccccc3cc2C#N)no1,-3,6,-10,-3,-15,55*,60*,50*
CC1=Nc2nc(N3CCCCC3)c(C#N)c3c4c(nc(c23)N1)N(c1ccc(C(C)C)cc1)C(=O)C4,-7,18,11,1,-402,-46,nt,nt
COc1cc(/C=C2/SC(=S)N(CC(=O)O)C2=O)ccc1OC(=O)c1ccco1,-47,-5,-15,-1,29,32*,84*,65*
O=c1[nH]c2cc([N+](=O)[O-])ccc2c2cc(Br)ccc12,nt,nt,nt,nt,8,33*,25,14

# Source: PubChem BioAssay (several laboratories)
